Screening results (PubChem BioAssay)
Rows were chosen to be rich in hits. Some 1.8% of all compounds tested hit in one or more screens of this group.
LEDGF integ inh: blocks HIV-1 LEDGF/p75-dependent DNA integration; TR-FRET IN-LEDGF/p75 DNA integration, Eu/Cy5; inhibition, % at 3.7 µM; 370,000 tested, 0.64% active; AID 743269;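 active means inhibition above the screen-wide mean plus 3 SD, cut at about 13% in these data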;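 further: signal is the Cy5 over europium emission ratio at 671 and 618 nm; 0% = plate median of compound wells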
UHRF1 MBD2 ctr: blocks human UHRF1 binding to methylated DNA; UHRF1 binding to methylated oligo, TR-FRET; inhibition, % at 4.4 µM; 370,000 tested, 0.75% active;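 further: UHRF1 SRA domain binding a hemimethylated CpG hairpin DNA probe; 0% = median of test compound wells and 100% = reference inhibitor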
Target sequence (Q96T88 whole entry, looked up, the tested form may be a part): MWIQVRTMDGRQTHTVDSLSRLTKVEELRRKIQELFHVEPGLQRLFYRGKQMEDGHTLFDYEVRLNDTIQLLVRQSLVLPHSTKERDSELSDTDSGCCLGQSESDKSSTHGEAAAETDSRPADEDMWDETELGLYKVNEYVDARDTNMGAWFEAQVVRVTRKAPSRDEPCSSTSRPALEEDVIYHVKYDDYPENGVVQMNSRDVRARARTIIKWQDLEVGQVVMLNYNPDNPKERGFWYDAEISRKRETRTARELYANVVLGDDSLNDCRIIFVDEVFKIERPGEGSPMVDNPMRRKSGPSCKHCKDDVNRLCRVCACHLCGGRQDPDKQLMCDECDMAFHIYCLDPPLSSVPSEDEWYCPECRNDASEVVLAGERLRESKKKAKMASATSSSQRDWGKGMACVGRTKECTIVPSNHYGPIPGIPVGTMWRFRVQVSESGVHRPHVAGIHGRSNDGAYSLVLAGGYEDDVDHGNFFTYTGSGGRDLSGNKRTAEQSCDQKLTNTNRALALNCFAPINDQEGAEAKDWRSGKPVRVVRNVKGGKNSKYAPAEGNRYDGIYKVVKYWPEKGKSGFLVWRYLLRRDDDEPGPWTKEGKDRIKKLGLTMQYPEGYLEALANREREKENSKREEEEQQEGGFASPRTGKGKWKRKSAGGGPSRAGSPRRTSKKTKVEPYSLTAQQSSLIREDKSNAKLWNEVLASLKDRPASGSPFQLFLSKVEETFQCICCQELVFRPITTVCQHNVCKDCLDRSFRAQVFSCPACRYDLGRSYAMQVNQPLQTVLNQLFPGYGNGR
CASP6 VEID inh: inhibitors of human caspase-6 | 350,000 tested, 0.53% active | AID 686996 | purified caspase-6, Z-VEID-R110 cleavage fluorescence | inhibition, % at 12.5 µM | P55212;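 active means mean inhibition across replicates at least about 35%, with every replicate also reaching that limit, limit read from the data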;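 further: 0% = median of neutral control wells and 100% = no fluorescence left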
NSD2 HMT inh: inhibitors of human histone methyltransferase NSD2; O96028; NSD2 peptide methylation, AlphaScreen, 120 min; inhibition, % at 12.5 µM; 310,000 tested, 0.54% active; AID 743445; in the data active means inhibition above about 50%
MBD2 inh: MBD2-methylated oligo binding inhibition; Q9UBB5; TR-FRET, MBD2 binding to methylated oligonucleotide; inhibition, % at 4.4 µM; 370,000 tested, 0.31% active; AID 686964; in the data active means inhibition above about 13%
TDP2 inh: TDP2 (human) inhibition, absorbance primary screen; O95551; recombinant TDP2, T5PNP hydrolysis, p-nitrophenol absorbance 415 nm; inhibition, % at 12.8 µM; 370,000 tested, 0.34% active;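 active means inhibition above the mean of all tested compounds plus 3 SD, set per campaign, cut at about 25% in these data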;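 further: 0% = DMSO with enzyme and 100% = buffer with substrate but no TDP2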
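Material: recombinant human TDP2; quantity: TDP2 enzyme at 120 nM final; medium: Tris-HCl pH 7.5 with MgCl2; compound: single concentration, 12.8 µM nominal, with 1% DMSO; incubation: 2 h enzyme incubation at 37 °C; signal: epi absorbance; measure: percent inhibition; benchmarks: high control without enzyme, low control DMSO plus TDP2; repeats: singlicate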
UHRF1 DNA bind: UHRF1 methyl-oligo binding inhibition as MBD2 counter-screen | shares compounds with MBD2 inh | UHRF1 binding to methylated oligonucleotide, TR-FRET | inhibition, % at 4.4 µM | 1,000 tested, 25% active;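 further: UHRF1 SRA domain binding a labeled hemimethylated CpG hairpin DNA; 0% = vehicle only and 100% = reference inhibitor with vehicle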
MBD2 DBD conf: MBD2-DBD methyl-DNA binding inhibition, TR-FRET confirmation. TR-FRET MBD2-DBD binding to methylated oligonucleotide. inhibition, % at 4.4 µM. shares compounds with MBD2 inh. AID 720531. 1,000 tested, 26% active; in the data active means inhibition above about 14%
Starred values were filed as active, the others as inactive; . = no result given. Unless noted, no stated cut-off is given here; in the data, active means inhibition above about 21%; inactive means the rest.

SMILES	LEDGF integ inh	UHRF1 MBD2 ctr	CASP6 VEID inh	NSD2 HMT inh	MBD2 inh	TDP2 inh	UHRF1 DNA bind	MBD2 DBD conf
Cc1ccc(C(=O)N/C(=C\c2ccccc2)C(=O)OCc2ccccc2)cc1	-0.1	14.0	.	-2.5	13.7*	7.5	5.6	4.2
Cc1noc(C)c1NC(=O)N(C)C[C@@H]1Oc2ccc(NC(=O)Cn3cnnn3)cc2C(=O)N([C@H](C)CO)C[C@@H]1C	.	.	3.1	.	.	.	.	.
COc1ccc(N2CCN(C(=O)c3ccc(CS(=O)c4cccc(C)c4)o3)CC2)cc1 (centres undefined)	-1.5	23.3*	0.6	6.9	13.6*	-6.0	5.2	3.9
COc1ccc(CCC(=O)NCCOc2ccc(C)cc2)cc1	0.3	1.7	5.7	-5.1	-4.9	1.8	.	.
CCc1ccc(S(=O)(=O)/N=C2\C=C(Nc3ccc(O)cc3)C(=O)c3ccccc32)cc1	.	.	.	28.6	.	.	.	.
CC12CCC(C/C1=N\N=C1\NC(=O)/C(=C\c3ccc(Cl)cc3)S1)C2(C)C (centres undefined)	-8.0	17.4	-2.7	.	13.2*	3.2	3.3	0.7
O=C(O)c1ccc2c(c1)C(=O)/C(=C\c1ccco1)C2=O	79.4*	88.0*	40.6*	49.4	28.5*	1.6	38.1*	0.1
C=CCN1[C@H](CO)[C@H](c2ccc(C#CC3(O)CCCC3)cc2)[C@@H]1C#N	2.8	19.0	.	.	13.6*	10.1	5.0	10.9
O=C(OCc1cc(=O)n2c(n1)sc1ccccc12)c1ccc2c(=O)n3c(nc2c1)CCC3	7.2	39.4*	.	-0.8	22.0*	-0.3	26.6*	22.3*
COC(=O)[C@H](CC(C)C)N(Cc1cn(CC2CCCCC2)nn1)S(=O)(=O)c1ccccc1Br	4.2	18.5	.	.	17.3*	-6.3	8.2	10.6
C[C@H](NC(=O)c1cc2c(cn1)[nH]c1ccccc12)C(=O)O	-3.0	0.6	3.8	0.4	41.9*	1.0	2.9	3.1
O=C(N[C@@H]1CC[C@H](CCn2cc(-c3ccccc3)nn2)O[C@@H]1CO)c1ccccc1F	.	.	1.0	.	.	.	.	.
Cc1ccc(S(=O)(=O)NCC(=O)OCC(=O)c2ccc(S(=O)(=O)N3CCCCC3)cc2)cc1C	-4.1	-1.3	2.9	2.0	25.0*	1.6	2.2	4.2
Cn1c(=O)[nH]c(=O)c2c1ncn2CCN1CCOCC1	7.5	2.0	.	-0.2	-6.8	2.8	.	.
O=C(/C=C/c1cccs1)N1CCC2(CC1)Oc1ccc(Cl)cc1C(=O)C21CC(c2cccnc2)=NO1 (centres undefined)	11.1	-1.9	2.8	.	16.0*	-3.8	6.3	2.2
CCCc1nc2c3ccccc3ccn2c1Cc1ccc(OC)cc1C	4.2	26.0*	1.2	.	15.6*	-3.2	10.2	6.0
C/C=C/c1ccc2c(c1)O[C@H](CN(C)C(=O)c1cccc(F)c1)[C@@H](C)CN([C@H](C)CO)S2(=O)=O	.	.	4.8	.	.	.	.	.
C/C(CC(=O)Nc1ccc2ccccc2c1)=N\NC(=O)c1cnccn1	1.5	-3.1	.	-0.4	0.8	0.8	.	.
O=C(N[C@@H]1CC[C@H](CCNS(=O)(=O)c2ccc(F)cc2)O[C@H]1CO)C1CCCC1	.	.	0.2	.	.	.	.	.
O=C(Nc1cccc(C(F)(F)F)c1)c1ccc2nc(-c3ccco3)c(-c3ccco3)nc2c1	-0.8	0.0	.	4.8	2.4	-5.6	.	.
O=C(/C=C/c1ccc(-c2ccccc2[N+](=O)[O-])o1)c1ccco1	10.6	34.1*	7.0	17.0	14.4*	-1.1	4.5	-0.8
CCN(CC)CCC(=O)Nc1cccc2c1C(=O)c1ccccc1C2=O	4.1	-29.4	2.3	35.0	27.3*	-4.2	4.4	37.5*
CCc1cc(/C(Cc2csc(C)n2)=N/O)c(O)cc1O	-5.1	14.3	.	2.2	13.8*	0.2	7.7	1.2
O=C(O)C1=CCC=CC1C(=O)O (centres undefined)	-0.1	38.7*	67.5*	16.0	17.3*	-3.8	52.3*	20.2*
Cc1c(Nc2c3ccccc3nc3ccccc23)c(=O)n(-c2ccccc2)n1C	-4.0	-2.4	4.6	-5.4	24.4*	-14.4	0.6	-5.4
SMILES	LEDGF integ inh	UHRF1 MBD2 ctr	CASP6 VEID inh	NSD2 HMT inh	MBD2 inh	TDP2 inh	UHRF1 DNA bind	MBD2 DBD conf
Oc1ccc(N=Cc2cc(Br)c(N3CCOCC3)o2)cc1	0.2	-4.6	9.8	10.3	-1.2	0.0	.	.
CC(C)NC(=O)N(C)C[C@@H]1OCCCC[C@H](C)Oc2ccc(NC(=O)Nc3ccc(F)cc3)cc2C(=O)N([C@@H](C)CO)C[C@H]1C	.	.	-1.8	.	.	.	.	.
Cc1ccccc1NC(=O)N1CCC(NC(=O)C2CCCCC2)CC1	1.4	19.2	0.1	-4.9	14.2*	12.7	6.2	5.2
Cc1cc(C(=O)N2CCN(c3ncccn3)CC2)cs1	1.0	3.7	.	-3.1	16.8*	9.7	-0.8	4.5
CN1C(=O)c2cc(NC(=O)Nc3ccc(F)cc3)ccc2OC[C@H]2O[C@@H](CC(=O)NC3CCC3)CC[C@H]21	.	.	1.0	.	.	.	.	.
CNC[C@H]1Oc2ccc(NS(=O)(=O)c3ccc(F)cc3)cc2C(=O)N([C@@H](C)CO)C[C@H]1C	.	.	0.3	.	.	.	.	.
Cc1cc(NC(=O)c2ccc3[nH]c(C)c(C)c3c2)ccn1	2.6	0.7	-4.0	-1.6	14.1*	-8.7	9.5	3.2
CCCN(C)C[C@H]1Oc2ncc(C#CCC(C)C)cc2C(=O)N([C@@H](C)CO)C[C@H]1C	.	.	-0.7	.	.	.	.	.
CCNC(=O)N1c2ccc(OCC)cc2C(C)=CC1(C)C	6.9	-7.0	.	10.2	-1.2	11.1	.	.
C/C(=N\NC(=O)c1ccccc1)c1ccc(NC(=O)c2cccs2)cc1	-0.1	1.4	3.9	1.4	-1.2	2.1	.	.
C[C@@H]1CN([C@@H](C)CO)C(=O)c2cc(C#CC3CC3)cnc2O[C@H]1CN(C)C(=O)CC1CC1	.	.	-0.2	.	.	.	.	.
CC(C)C#Cc1ccc2c(c1)O[C@H](CN(C)C(=O)c1ccccn1)[C@@H](C)CN([C@H](C)CO)S2(=O)=O	.	.	-1.1	.	.	.	.	.
O=C(Nc1ccc2c(c1)OCO2)c1cccs1	-3.7	-2.3	.	0.3	40.0*	9.1	2.3	5.1
COCCn1c(N)c(N(Cc2ccccc2)C(=O)c2ccc3ccccc3c2)c(=O)[nH]c1=O	9.6	26.3*	1.1	-3.1	13.3*	9.8	5.6	2.2
